Measured values reported in ChEMBL document CHEMBL4765424 (Eur J Med Chem, 2020).

Test system: Severe acute respiratory syndrome coronavirus 2
Test: Inhibition of SARS CoV2 C-terminal His6-tagged 3CL protease expressed in Escherichia coli BL21 DE3 at 50 uM using Thr-Ser-Ala-Val-Leu-Gln-pNA as substrate preincubated for 30 mins followed by substrate addition and measured for 20 mins by colorimetric method relative to control
Details: time 50.0 min
In short: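 Recombinant SARS-CoV-2 3CLpro comes from a synthetic full-length gene expressed in E. coli and purified. The enzyme was preincubated with compound for 30 min at room temperature in 40 mM PBS, 100 mM NaCl, 1 mM EDTA, 0.1% Triton, pH 7.3. TSAVLQ-pNA was then added to 200 μM final. A390 was read every 30 s for 20 min. Line 1 is percent inhibition at 50 μM. IC50s were fitted with a Hill1 function.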

Point of comparison: CCCN1C(=O)C(=O)c2cc(I)ccc21, inhibition 51%. Against it:
- CN1C(=O)C(=O)c2cc(C(=O)ON3C(=O)CCC3=O)ccc21 — lower, 45%
- CN1C(=O)C(=O)c2cc(C(=O)O)ccc21 — lower, < 25%
- O=C1C(=O)N(CN2CCOCC2)c2ccc([N+](=O)[O-])cc21 — lower, < 25%
- COC(=O)c1ccc2c(c1)C(=O)C(=O)N2C — higher, 53%
- CCCCN1C(=O)C(=O)c2cc(C(=O)OC)ccc21 — lower, 42%
- COC(=O)c1ccc2c(c1)C(=O)C(=O)N2CN1CCOCC1 — lower, 32%
- O=C1C(=O)N(CO)c2ccccc21 — lower, < 25%
- O=C(O)c1ccc2c(c1)C(=O)C(=O)N2Cc1ccccc1 — lower, < 25%
- O=C1C(=O)N(CN2CCOCC2)c2ccc(F)cc21 — lower, < 25%
- CCCN1C(=O)C(=O)c2cc(C(=O)OC)ccc21 — higher, 53%
- COC(=O)c1ccc2c(c1)C(=O)C(=O)N2Cc1ccccc1 — lower, 45%
- O=C(O)c1ccc2c(c1)C(=O)C(=O)N2Cc1ccc2ccccc2c1 — lower, 32%
- CCCN1C(=O)C(=O)c2cc(C(=O)O)ccc21 — lower, < 25%
- O=C1C(=O)N(CN2CCCCC2)c2ccc(F)cc21 — lower, < 25%
- O=C1C(=O)N(CN2CCOCC2)c2ccccc21 — lower, < 25%
- O=C1C(=O)N(CN2CCOCC2)c2ccc(Cl)cc21 — lower, < 25%
- CCCCN1C(=O)C(=O)c2cc(C(=O)ON3C(=O)CCC3=O)ccc21 — lower, 47%
- CCCCN1C(=O)C(=O)c2cc(C(=O)O)ccc21 — lower, < 25%
- CN1C(=O)C(=O)c2cc(I)ccc21 — lower, 25%

Test system: not listed separately
Test: Inhibition of SARS CoV2 C-terminal His6-tagged 3CL protease expressed in Escherichia coli BL21 DE3 using Thr-Ser-Ala-Val-Leu-Gln-pNA as substrate preincubated for 30 mins followed by substrate addition and measured for 20 mins by colorimetric method
Design: species or system Severe acute respiratory syndrome coronavirus 2
Details: not given

Point of comparison: O=C(ON1C(=O)CCC1=O)c1ccc2c(c1)C(=O)C(=O)N2Cc1ccccc1, IC50 15.5 µM. Against it:
- NC(=O)c1ccc2c(c1)C(=O)C(=O)N2Cc1ccc2cc(-c3ccccc3)ccc2c1 — 1.6-fold higher, 24.9 µM
- NC(=O)Cc1ccc2c(c1)C(=O)C(=O)N2Cc1ccc2ccccc2c1 — 2.5-fold higher, 39.2 µM
- CCCN1C(=O)C(=O)c2cc(C(N)=O)ccc21 — 1.5-fold lower, 10.2 µM
- NC(=O)c1ccc2c(c1)C(=O)C(=O)N2Cc1ccc2cc(Br)ccc2c1 — 330-fold lower, 0.047 µM
- NC(=O)c1ccc2c(c1)C(=O)C(=O)N2Cc1ccc2ccccc2c1 — 340-fold lower, 0.045 µM
- NC(=O)c1ccc2c(c1)C(=O)C(=O)N2Cc1cc2ccccc2s1 — 290-fold lower, 0.053 µM
- CCCCN1C(=O)C(=O)c2cc(I)ccc21 — 2.7-fold higher, 41.8 µM
- CCCCN1C(=O)C(=O)c2cc(C(N)=O)ccc21 — within 1.5-fold, 17.8 µM
